Bioassay records from PubChem BioAssay.
Beta2AR agonist: human beta-2 adrenergic receptor agonism by FAP; P07550; Am2.2-beta2AR cells, FAP receptor internalization, flow cytometry; response, % (concentration not given with the values); 0.43% of 340,000 active; AID 504454;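 active = response above a set limit, near 3 SD of response in nonfluorescent compounds, cut at about 42% in these data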
ATG4B inhibitor: blocks human ATG4B protease cleavage of LC3 substrate. ATG4B cleavage of LC3-PLA2, NBD-HPC fluorescence, 1 h. AID 504462. 0.51% of 340,000 active. inhibition, % at 8.33 µM. Q9Y4P1; in the data active = inhibition above about 40%
Target sequence (Q9Y4P1 whole entry, looked up): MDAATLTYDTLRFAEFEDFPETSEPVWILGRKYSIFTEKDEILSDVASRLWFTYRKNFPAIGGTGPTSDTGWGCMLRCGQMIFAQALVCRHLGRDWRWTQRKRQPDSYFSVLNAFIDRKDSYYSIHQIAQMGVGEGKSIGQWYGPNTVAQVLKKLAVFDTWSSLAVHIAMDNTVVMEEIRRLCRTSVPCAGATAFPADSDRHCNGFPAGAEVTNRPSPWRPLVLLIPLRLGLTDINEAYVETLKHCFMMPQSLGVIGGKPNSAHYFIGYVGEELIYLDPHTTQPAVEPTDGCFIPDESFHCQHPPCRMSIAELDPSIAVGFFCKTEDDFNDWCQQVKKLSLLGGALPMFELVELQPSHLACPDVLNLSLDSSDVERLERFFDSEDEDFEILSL
MEKK3 PB1 HTS: MEKK3-MEK5 PB1 interaction, increase or decrease. Q99759. bead-based flow cytometry, Alexa488-MEK5 binding to MEKK3; actives lie on both sides; 0 = blocked by unlabeled MEK5, 100 = vehicle. binding response (% of control), % at 10 µM. 1.4% of 290,000 active. AID 1529;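 active = binding response more than 3 SD above or below the average of its plate-row segment, actives on both sides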;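 also: Alexa488 bead fluorescence after subtracting the streptavidin-only scavenger bead signal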
Dynein cargo inh: blocks dynein driven cargo transport along microtubules | 0.47% of 220,000 active | 3617.4 mouse cells, GR-EGFP nuclear translocation imaging; test concentration mostly 20 µM; stimulated with dexamethasone, 1 µM; active compounds read low | z-score, hits read low;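 active = plate z-score of nuclear minus cytoplasmic receptor signal below a set negative limit, without overly bright fluorescence or cell loss, cut at about -3.5 in these data, passing the limit was not always enough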;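 also: z-score of nuclear minus cytoplasmic ring GR-EGFP intensity difference per well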
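Also added – dexamethasone, 1.0 µM final · Buffer or medium – tet-free, stripped-serum medium · Schedule – induction 48 h, compound 1 h, agonist 30 min · Detection – formaldehyde fixation, Hoechst nuclear stain, 10x automated fluorescence imaging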
MEKK2 WT-MEK5: raises or lowers MEK5 binding to wildtype human MEKK2 PB1 domain; Q9Y2U5; bead flow cytometry, Alexa488-MEK5 binding to MEKK2 WT; actives lie on both sides; binding response (% of control), % at 10 µM; 1.1% of 290,000 active; AID 1531; in the data active = binding response below about 67% or above about 130%
MEKK2 mut-MEK5: signal of MEK5 binding to mutant human MEKK2 PB1 domain; bead flow cytometry, Alexa488-MEK5 binding to MEKK2 mutant; percent response, % at 10 µM; 0.35% of 290,000 active; AID 1530; in the data active = percent response above about 24%, passing the limit was not always enough
MEKK2wt confirm: raises or lowers MEK5 binding to wildtype human MEKK2, retest; 2.4% of 5,900 active; bead flow cytometry, Alexa488-MEK5 binding to MEKK2 WT; actives lie on both sides; AID 1892; binding response (% of control), % at 10 µM; shares compounds with MEKK3 PB1 HTS; in the data active = binding response below about 16% or above about 210%; inactive = in between
MEKK2mut-MEK5: signal of MEK5 binding to mutant human MEKK2, retest | shares compounds with MEKK3 PB1 HTS | percent response, % at 10 µM | bead flow cytometry, Alexa488-MEK5 binding to MEKK2 mutant | 2% of 5,900 active; in the data active = percent response mostly above about 71%, no sharp cut-off; inactive = mostly below about 38%;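 also: higher means compound restores mutant binding toward wildtype level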
MEKK3 confirm: confirmation of inhibitors of MEK5 binding to human MEKK3; shares compounds with MEKK3 PB1 HTS; binding response (% of control), % at 10 µM; 1.8% of 5,900 active; bead flow cytometry, Alexa488-MEK5 binding to MEKK3; active compounds read low;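 active = binding response below 72% of control, or above a set upper limit, though filed actives all read lower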;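 also: 100% = DMSO only wells and 0% = binding blocked by excess unlabeled MEK5; lower values mean stronger disruption of MEK5 binding to MEKK3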
An asterisk follows results filed as active; x = not tested or not shown; [ ] = dose if it differs, or a comment. In the library only some 2.9% were active in any assay of this set; here they are far more common.

SMILES | Beta2AR agonist | ATG4B inhibitor | MEKK3 PB1 HTS | Dynein cargo inh | MEKK2 WT-MEK5 | MEKK2 mut-MEK5 | MEKK2wt confirm | MEKK2mut-MEK5 | MEKK3 confirm
C=C(C)Cn1c(CCn2c3ccccc3c3ccccc32)n[nH]c1=S | 1 | 14 | 134* | 0.58 | 102 | 4 | 91 | 1 | 101
COc1ccc(/C=C(\NC(=O)c2ccco2)C(=O)N2CCOCC2)cc1 | -5 | 0 | 101 | x | 98 | -4 | x | x | x
CC(C)[C@H]1COCCS(=O)(=O)N1Cc1ccccc1-c1cccc(Cl)c1 | -7 | x | x | x | x | x | x | x | x
Cc1ccc2c(c1)C1NC(=S)NC(C)(O2)C1C(=O)Nc1ccc(Cl)cc1 (stereo not drawn) | 9 | 5 | 146* | -0.45 | 102 | 0 | 104 | 3 | 108
O=[N+]([O-])c1ccc(C[n+]2cccc3c4ccccc4ccc32)cc1 | 8 | -8 | 99 | -0.71 | 8.0*[inhibitor] | 20 | 109 | 9 | 99
COc1ccc(C(=O)Nc2ncccc2C)cc1S(=O)(=O)N1CCOCC1 | -4 | 5 | x | x | x | x | x | x | x
COc1ccc(COC(=O)C2=C(C)NC(=O)NC2c2ccccc2)cc1 (stereo not drawn) | -2 | -7 | 105 | x | 109 | 17 | x | x | x
O=C(C[n+]1cc(-c2ccc(Cl)c(Cl)c2)n2c1CCC2)OCc1ccccc1 | -5 | 7 | 155* | -0.29 | 123 | 1 | 109 | 3 | 97
C[C@H](CO)N1C[C@H](C)[C@@H](CN(C)S(=O)(=O)c2cccs2)Oc2ccc(NS(=O)(=O)c3ccccc3)cc2CC1=O | 3 | -13 | x | x | x | x | x | x | x
Cc1sc2ncnc(OCC(=O)N3CC(=O)Nc4ccccc43)c2c1C | 1 | -3 | 42*[inhibitor] | 2.4 | 46*[inhibitor] | -18 | 100 | 6 | 104
Cc1cccc(-c2nsc(SCC(=O)Nc3cc(C)on3)n2)c1 | 2 | 0 | 94 | -0.1 | 94 | -3 | x | x | x
Cc1ccc(C(OCC(O)CNCc2ccc(F)cc2)c2ccccc2)cc1 (stereo not drawn) | 4 | 15 | 102 | x | 130 | 10 | x | x | x
COc1ccccc1-n1c(-c2ccccc2)c[nH]c1=S | -1 | -2 | 49*[inhibitor] | 0.68 | 65 | -21 | 87 | -5 | 88
CCCCCCN=CC1=C(O)CC(C)(C)CC1=O | -6 | -10 | 0.0*[inhibitor] | 0.25 | 0.0*[inhibitor] | -32 | 99 | -3 | 93
O=C(CSc1nc2ccccc2c(=O)n1-c1ccccc1)N/N=C/C=C/c1ccccc1[N+](=O)[O-] | 0 | 22 | 100 | 1.3 | 98 | 0 | x | x | x
COc1ccccc1NC(=O)C12CC3CC(C1)CC(c1ccc(C)cc1)(C3)C2 | 2 | -3 | 101 | 0.15 | 113 | 8 | x | x | x
O=C(Nc1ccccn1)c1cc2cc([N+](=O)[O-])ccc2s1 | 17 | -2 | 106 | -0.097 | 103 | 79* | 105 | 8 | 106
Cc1ccccc1-c1nc(CN2CCC(C(=O)NCCCN3CC(C)CC(C)C3)CC2)c(C)o1 (stereo not drawn) | 29 | -9 | 107 | -0.47 | 142* | 18 | 127 | 18 | 102
OCCNCCCOc1ccc(Cl)cc1Br | 19 | -2 | 101 | -0.64 | 122 | 12 | x | x | x
COc1ccc(NS(=O)(=O)c2cc(NC(=O)CCSc3ccccc3)ccc2OC)cc1 | 11 | -14 | 145* | -0.47 | 111 | -1 | 100 | 0 | 105
COc1cccc2cc(C(=O)NCc3ccc(C)cc3)c(=O)oc12 | 3 | -2 | 99 | x | 103 | 4 | x | x | x
CCC(=O)Nc1nnc(SCc2ccc(F)cc2)s1 | 1 | -6 | 2.0*[inhibitor] | 0.45 | 3.0*[inhibitor] | 2 | 102 | 2 | 110
Cc1cc(N2C(=O)C(O)=C(C(=O)c3ccco3)C2c2ccccc2F)no1 (stereo not drawn) | 6 | 3 | 102 | x | 104 | 3 | x | x | x
Cc1c(Cl)ccc2sc(NC(=O)CN3C(=O)c4ccccc4C3=O)nc12 | -6 | 0 | 64*[inhibitor] | -0.88 | 76 | -9 | 98 | 6 | 98
CC(C(=O)Nc1ccc(OCc2ccccc2)cc1)N1CCCC1 (stereo not drawn) | -2 | -11 | 103 | 1.4 | 105 | 6 | x | x | x
SMILES | Beta2AR agonist | ATG4B inhibitor | MEKK3 PB1 HTS | Dynein cargo inh | MEKK2 WT-MEK5 | MEKK2 mut-MEK5 | MEKK2wt confirm | MEKK2mut-MEK5 | MEKK3 confirm
Cc1ccc(NC(=S)NC2CCCCC2)cc1S(=O)(=O)N(C)C | -10 | 0 | 60 | 0.47 | 64 | -16 | x | x | x
CCOC(=O)C(NC(=O)c1ccccc1Cl)(Nc1ccc(C(F)(F)F)cc1)C(F)(F)F (stereo not drawn) | 2 | -1 | 151* | -0.28 | 106 | 3 | 101 | -3 | 101
O=C1C=C(N2CCN(c3ccccn3)CC2)C(=O)c2c(O)ccc(O)c21 | 7 | 8 | x | x | x | x | x | x | x
O=C(Nc1ccccc1)c1ccc(S(=O)(=O)N2CCOCC2)cc1 | -5 | -6 | 136* | 1.2 | 135* | 10 | 103 | 2 | 101
O=C1c2ccccc2S(=O)(=O)c2cc(C(=O)N3CCC(C(=O)N4CCCCC4)CC3)ccc21 | x | -7 | 69 | x | 82 | -8 | x | x | x
COc1cc(CN2CC(=O)N(c3cccc(Cl)c3C)C2=S)cc(OC)c1OC | 2 | 1 | 101 | x | 100 | 0 | x | x | x
CN(C)CCCN1c2ccccc2CCc2ccc(Cl)cc21 | 37 | 12 | 77 | 0.85 | 148* | 13 | 131 | 12 | 106
CCc1ccc(OCC(=O)N/N=C/c2cc([N+](=O)[O-])ccc2N2CCCCCC2)cc1 | 7 | -8 | 136* | 0.58 | 104 | 0 | 106 | 9 | 103
CCOC(=O)c1cc(-c2ccccc2)n(CCC(=O)N2CCN(c3ccccc3OC)CC2)c1C | 11 | -14 | 95 | -0.31 | 93 | -2 | x | x | x
